According to BindingDB's records for doi:10.1016/j.bmcl.2018.12.060 (Yanbian University College of Pharmacy, 2019):

Target: Hypoxia-inducible factor 1-alpha (Homo sapiens, UniProt Q16665)
Assay: Inhibition of HIF1alpha transcriptional activity in human Hep3B cells after 24 hrs in hypoxic condition by HRE-dual luciferase reporter gene assay
In short: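 Hep3B cells transiently co-transfected with pGL3-HRE-luciferase and pRL-CMV, after 24 h incubated under hypoxia with or without compound; luciferase activity measured after 24 h, ursolic acid as positive control; mean ± SD of three independent experiments.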

Chain of Hypoxia-inducible factor 1-alpha (Q16665 whole entry): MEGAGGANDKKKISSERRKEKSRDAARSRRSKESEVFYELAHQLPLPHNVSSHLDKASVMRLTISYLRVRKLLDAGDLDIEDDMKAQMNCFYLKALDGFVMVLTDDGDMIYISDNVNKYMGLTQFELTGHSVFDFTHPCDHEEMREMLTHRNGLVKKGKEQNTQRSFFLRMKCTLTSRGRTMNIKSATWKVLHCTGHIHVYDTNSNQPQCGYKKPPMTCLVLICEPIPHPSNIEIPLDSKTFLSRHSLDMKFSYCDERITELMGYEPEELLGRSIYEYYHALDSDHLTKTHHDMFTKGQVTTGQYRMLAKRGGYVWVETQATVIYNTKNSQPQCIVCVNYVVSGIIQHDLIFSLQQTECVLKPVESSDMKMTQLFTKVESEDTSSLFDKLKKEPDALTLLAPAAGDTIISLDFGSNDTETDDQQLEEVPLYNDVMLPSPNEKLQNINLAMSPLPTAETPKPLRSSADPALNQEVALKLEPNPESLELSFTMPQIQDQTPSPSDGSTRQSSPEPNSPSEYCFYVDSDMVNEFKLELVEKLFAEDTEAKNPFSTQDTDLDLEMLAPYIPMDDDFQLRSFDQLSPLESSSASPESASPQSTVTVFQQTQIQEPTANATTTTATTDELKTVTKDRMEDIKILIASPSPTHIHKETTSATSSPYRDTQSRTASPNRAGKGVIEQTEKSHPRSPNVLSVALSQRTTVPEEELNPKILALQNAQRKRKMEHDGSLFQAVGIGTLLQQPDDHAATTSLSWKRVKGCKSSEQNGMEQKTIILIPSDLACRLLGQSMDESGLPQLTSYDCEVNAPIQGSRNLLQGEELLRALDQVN

SMILES | IC50
CCOC(=O)[C@]12CC[C@@H](C)[C@H](C)[C@H]1C1=CC[C@@H]3[C@@]4(C)CC/C(=N\NC(=N)N)C(C)(C)[C@@H]4CC[C@@]3(C)[C@]1(C)CC2 | > 100 µM
C[C@H]1[C@H](C)CC[C@]2(C(=O)OCc3cccc(Cl)c3)CC[C@]3(C)C(=CC[C@@H]4[C@@]5(C)CC/C(=N\NC(=N)N)C(C)(C)[C@@H]5CC[C@]43C)[C@H]12 | 30.3 µM
C[C@H]1[C@H](C)CC[C@]2(C(=O)O)CC[C@]3(C)C(=CC[C@@H]4[C@@]5(C)CC(=C\c6ccco6)/C(=N\NC(=N)N)C(C)(C)[C@@H]5CC[C@]43C)[C@H]12 | > 100 µM
COC(=O)[C@]12CC[C@@H](C)[C@H](C)[C@H]1C1=CC[C@@H]3[C@@]4(C)CC/C(=N\NC(=N)N)C(C)(C)[C@@H]4CC[C@@]3(C)[C@]1(C)CC2 | 6.7 µM
C[C@H]1[C@H](C)CC[C@]2(C(=O)O)CC[C@]3(C)C(=CC[C@@H]4[C@@]5(C)CC/C(=N\NC(N)=O)C(C)(C)[C@@H]5CC[C@]43C)[C@H]12 | 13.3 µM
C[C@H]1[C@H](C)CC[C@]2(C(=O)OCc3c(Cl)cccc3Cl)CC[C@]3(C)C(=CC[C@@H]4[C@@]5(C)CC/C(=N\NC(=N)N)C(C)(C)[C@@H]5CC[C@]43C)[C@H]12 | 13.3 µM
C[C@H]1[C@H](C)CC[C@]2(C(=O)O)CC[C@]3(C)C(=CC[C@@H]4[C@@]5(C)CC[C@H](O)C(C)(C)[C@@H]5CC[C@]43C)[C@H]12 [3beta-hydroxyurs-12-en-28-oic acid] | > 100 µM
Cc1ccc(COC(=O)[C@]23CC[C@@H](C)[C@H](C)[C@H]2C2=CC[C@@H]4[C@@]5(C)CC/C(=N\NC(=N)N)C(C)(C)[C@@H]5CC[C@@]4(C)[C@]2(C)CC3)cc1 | 10.3 µM
C[C@H]1[C@H](C)CC[C@]2(C(=O)O)CC[C@]3(C)C(=CC[C@@H]4[C@@]5(C)CC(=C\c6ccccc6F)/C(=N\NC(=N)N)C(C)(C)[C@@H]5CC[C@]43C)[C@H]12 | > 100 µM
C[C@H]1[C@H](C)CC[C@]2(C(=O)O)CC[C@]3(C)C(=CC[C@@H]4[C@@]5(C)CC(=C\c6cccs6)/C(=N\NC(=N)N)C(C)(C)[C@@H]5CC[C@]43C)[C@H]12 | 22.8 µM
C[C@H]1[C@H](C)CC[C@]2(C(=O)O)CC[C@]3(C)C(=CC[C@@H]4[C@@]5(C)CC(=C\c6ccc(F)cc6)/C(=N\NC(=N)N)C(C)(C)[C@@H]5CC[C@]43C)[C@H]12 | > 100 µM
Cc1ccc(/C=C2\C[C@]3(C)[C@H]4CC=C5[C@@H]6[C@@H](C)[C@H](C)CC[C@]6(C(=O)O)CC[C@@]5(C)[C@]4(C)CC[C@H]3C(C)(C)\C2=N\NC(=N)N)cc1 | > 100 µM
C[C@H]1[C@H](C)CC[C@]2(C(=O)O)CC[C@]3(C)C(=CC[C@@H]4[C@@]5(C)CC(=C\c6cccc7ccccc67)/C(=N\NC(=N)N)C(C)(C)[C@@H]5CC[C@]43C)[C@H]12 | > 100 µM
C[C@H]1[C@H](C)CC[C@]2(C(=O)OCc3ccc(Cl)cc3Cl)CC[C@]3(C)C(=CC[C@@H]4[C@@]5(C)CC/C(=N\NC(=N)N)C(C)(C)[C@@H]5CC[C@]43C)[C@H]12 | 40.5 µM
C[C@H]1[C@H](C)CC[C@]2(C(=O)O)CC[C@]3(C)C(=CC[C@@H]4[C@@]5(C)CC(=C\c6ccccc6)/C(=N\NC(=N)N)C(C)(C)[C@@H]5CC[C@]43C)[C@H]12 | 37.8 µM
C[C@H]1[C@H](C)CC[C@]2(C(=O)O)CC[C@]3(C)C(=CC[C@@H]4[C@@]5(C)CC/C(=N\NC(N)=S)C(C)(C)[C@@H]5CC[C@]43C)[C@H]12 | 88.8 µM
C[C@H]1[C@H](C)CC[C@]2(C(=O)O)CC[C@]3(C)C(=CC[C@@H]4[C@@]5(C)CC(=C\c6c(Cl)cccc6Cl)/C(=N\NC(=N)N)C(C)(C)[C@@H]5CC[C@]43C)[C@H]12 | > 100 µM
C[C@H]1[C@H](C)CC[C@]2(C(=O)O)CC[C@]3(C)C(=CC[C@@H]4[C@@]5(C)CC(=C\c6ccccc6Br)/C(=N\NC(=N)N)C(C)(C)[C@@H]5CC[C@]43C)[C@H]12 | > 100 µM
C[C@H]1[C@H](C)CC[C@]2(C(=O)O)CC[C@]3(C)C(=CC[C@@H]4[C@@]5(C)CC(=C\c6ccccc6Cl)/C(=N\NC(=N)N)C(C)(C)[C@@H]5CC[C@]43C)[C@H]12 | > 100 µM
C[C@H]1[C@H](C)CC[C@]2(C(=O)O)CC[C@]3(C)C(=CC[C@@H]4[C@@]5(C)CC(=C\c6cccc(Br)c6)/C(=N\NC(=N)N)C(C)(C)[C@@H]5CC[C@]43C)[C@H]12 | 75.4 µM
C[C@H]1[C@H](C)CC[C@]2(C(=O)OCc3ccc(Cl)cc3)CC[C@]3(C)C(=CC[C@@H]4[C@@]5(C)CC/C(=N\NC(=N)N)C(C)(C)[C@@H]5CC[C@]43C)[C@H]12 | 21.1 µM
C[C@H]1[C@H](C)CC[C@]2(C(=O)O)CC[C@]3(C)C(=CC[C@@H]4[C@@]5(C)CC(=C\c6cccc(Cl)c6)/C(=N\NC(=N)N)C(C)(C)[C@@H]5CC[C@]43C)[C@H]12 | > 100 µM
C[C@H]1[C@H](C)CC[C@]2(C(=O)O)CC[C@]3(C)C(=CC[C@@H]4[C@@]5(C)CC(=C\c6ccc(Cl)cc6Cl)/C(=N\NC(=N)N)C(C)(C)[C@@H]5CC[C@]43C)[C@H]12 | 90.4 µM
C[C@H]1[C@H](C)CC[C@]2(C(=O)O)CC[C@]3(C)C(=CC[C@@H]4[C@@]5(C)CC/C(=N\NC(=N)N)C(C)(C)[C@@H]5CC[C@]43C)[C@H]12 | > 100 µM
C[C@H]1[C@H](C)CC[C@]2(C(=O)O)CC[C@]3(C)C(=CC[C@@H]4[C@@]5(C)CC(=C\c6cccc(F)c6)/C(=N\NC(=N)N)C(C)(C)[C@@H]5CC[C@]43C)[C@H]12 | > 100 µM
CCCCCOC(=O)[C@]12CC[C@@H](C)[C@H](C)[C@H]1C1=CC[C@@H]3[C@@]4(C)CC/C(=N\NC(=N)N)C(C)(C)[C@@H]4CC[C@@]3(C)[C@]1(C)CC2 | > 100 µM
C[C@H]1[C@H](C)CC[C@]2(C(=O)O)CC[C@]3(C)C(=CC[C@@H]4[C@@]5(C)CC(=C\c6ccc([N+](=O)[O-])cc6)/C(=N\NC(=N)N)C(C)(C)[C@@H]5CC[C@]43C)[C@H]12 | > 100 µM
